# Assay results as given in ChEMBL document CHEMBL1122501, “Potential antiatherosclerotic agents. 2. (Aralkylamino)- and (alkylamino) benzoic acid analogues of cetaben” (1983).
# How the values were obtained:
# Rattus norvegicus [1] = assay: In vivo Triglyceride lowering activity at dose as 0.025 % of the diet; format: functional
# Outline: (§1)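 Male CFE or CD-1 Sprague-Dawley rats, 140-150 g; 8 per control group, 4 per test group. Compound mixed into ground chow (w/w) via MeOH-CHCl3 (1:3) solution, solvent evaporated; controls got solvent-treated chow. Fed ad libitum 5 days, food intake monitored, killed fed and bled. Serum sterols and triglycerides by adapted autoanalyzer methods; mean percent of control, Student's t test.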
# Rattus norvegicus [2] = assay: In vivo triglyceride lowering activity dosed at 0.05 % of the diet; format: functional; outline: as §1
# Rattus norvegicus [3] = assay: In vivo Sterol lowering activity at dose as 0.03 % of the diet; format: functional; outline: as §1
# Rattus norvegicus [4] = assay: In vivo triglyceride lowering activity dosed at 0.10 % of the diet; format: functional; outline: as §1
# Rattus norvegicus [5] = assay: In vivo sterol lowering activity dosed at 0.10 % of the diet; format: functional; outline: as §1
# Rattus norvegicus [6] = assay: In vivo Sterol lowering activity at dose as 0.01 % of the diet; format: functional; outline: as §1
# Rattus norvegicus [7] = assay: In vivo Sterol lowering activity at dose as 0.025 % of the diet.; format: functional; outline: as §1
# Rattus norvegicus [8] = assay: In vivo Sterol lowering activity at dose as 0.05 % of the diet.; format: functional; outline: as §1
# [9] = molecular target: T1, Sterol O-acyltransferase 1 (Rattus norvegicus) (UniProt O70536); assay: In vitro inhibitory activity against acyl coenzyme A:cholesterol acyltransferase (ACAT); parameters: concentration or dose not given beside the values; conditions: concentration not given here
# T1 sequence (whole entry): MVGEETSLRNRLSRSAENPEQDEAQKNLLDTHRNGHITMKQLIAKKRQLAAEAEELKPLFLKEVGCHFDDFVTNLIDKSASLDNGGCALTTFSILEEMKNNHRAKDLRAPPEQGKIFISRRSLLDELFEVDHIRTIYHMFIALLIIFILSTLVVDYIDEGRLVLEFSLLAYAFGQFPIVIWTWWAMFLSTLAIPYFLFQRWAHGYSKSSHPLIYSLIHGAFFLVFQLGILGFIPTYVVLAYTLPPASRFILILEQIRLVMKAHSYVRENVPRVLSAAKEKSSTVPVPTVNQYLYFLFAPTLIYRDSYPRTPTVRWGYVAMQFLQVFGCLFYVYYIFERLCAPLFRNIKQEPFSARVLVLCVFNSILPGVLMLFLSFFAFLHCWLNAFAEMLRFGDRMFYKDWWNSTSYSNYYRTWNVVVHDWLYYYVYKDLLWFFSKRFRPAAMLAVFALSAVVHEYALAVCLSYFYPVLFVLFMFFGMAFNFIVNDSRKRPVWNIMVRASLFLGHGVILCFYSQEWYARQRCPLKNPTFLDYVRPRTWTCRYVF
# Outline: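 ACAT enzyme from rat adrenal homogenate in 0.2 M KH2PO4 buffer pH 7.4, 1000g 15 min 5 °C supernatant (microsomal fraction). Supernatant + BSA (50 mg/mL) + compound at final 5.2 μg/mL + buffer preincubated 10 min 37 °C; [14C]oleoyl-CoA (0.4 μCi) added, 30 min 37 °C. Lipids extracted, TLC; cholesteryl ester zone counted. Mean % inhibition vs no-compound control; Student's t test.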
# Rattus norvegicus [10] = assay: In vivo triglyceride lowering activity, dosed at 0.10 % of the diet.; format: functional; outline: as §1
# Rattus norvegicus [11] = assay: In vivo Triglyceride lowering activity at dose as 0.017 % of the diet.; format: functional; outline: as §1
# Rattus norvegicus [12] = assay: In vivo Sterol lowering activity at dose as 0.017 % of the diet.; format: functional; outline: as §1
# Rattus norvegicus [13] = assay: In vivo Triglyceride lowering activity at dose as 0.05 % of the diet.; format: functional; outline: as §1
# Rattus norvegicus [14] = assay: In vivo Sterol lowering activity at dose as 0.10 % of the diet.; format: functional; outline: as §1
# Rattus norvegicus [15] = assay: In vivo Sterol lowering activity at dose as 0.025 % of the diet; format: functional; outline: as §1
# Rattus norvegicus [16] = assay: In vivo Triglyceride lowering activity at dose as 0.025% of the diet; format: functional; outline: as §1
# Rattus norvegicus [17] = assay: In vivo Sterol lowering activity at dose as 0.05 % of the diet; format: functional; outline: as §1
# Rattus norvegicus [18] = assay: In vivo triglyceride lowering activity, dosed at 0.01 % of the diet.; format: functional; outline: as §1
# Rattus norvegicus [19] = assay: In vivo Triglyceride lowering activity at dose as 0.03 % of the diet.; format: functional; outline: as §1
# Rattus norvegicus [20] = assay: In vivo Triglyceride lowering activity at dose as 0.01 % of the diet; format: functional; outline: as §1
# Rattus norvegicus [21] = assay: In vivo triglyceride lowering activity, dosed at 0.03 % of the diet; format: functional; outline: as §1
Compound,inhibition [9] [%],Diet (Rattus norvegicus [2]) [%],"serum triglycerides, percent of control (Rattus norvegicus [4]) [%]","serum sterol, percent of control (Rattus norvegicus [5]) [%]",Diet (Rattus norvegicus [8]) [%],Diet (Rattus norvegicus [10]) [%],Diet (Rattus norvegicus [11]) [%],Diet (Rattus norvegicus [12]) [%],Diet (Rattus norvegicus [17]) [%],further results
C=CCCCCCCCC/C=C/CCCNc1ccc(C(=O)[O-])cc1.[Na+],,90,87,86,,,,,,Diet (Rattus norvegicus [1]): 106%; Diet (Rattus norvegicus [3]): 92%; Diet (Rattus norvegicus [6]): 88%
CCOC(=O)c1ccc(NC/C=C/c2ccccc2)cc1,,58,60,84,86,,,,,Diet (Rattus norvegicus [1]): 73%; Diet (Rattus norvegicus [7]): 92%
CCOC(=O)c1ccc(NCc2ccc(OCc3ccccc3)cc2)cc1,45,85,,91,100,92,97,105,,
O=C(O)c1ccc(NCc2ccc(OCc3ccccc3)cc2)cc1,16,85,89,,98,,91,,,"Diet (Rattus norvegicus [7]): 93%; serum sterol, percent of control (Rattus norvegicus [14]): 97%"
O=C(O)c1ccc(NCc2ccccc2)cc1,2,62,65,87,,,92,101,86,
O=C(O)c1ccc(NCCc2cccs2)cc1,5,,,,81,103,121,74,,"Diet (Rattus norvegicus [13]): 97%; serum sterol, percent of control (Rattus norvegicus [14]): 88%"
O=C(O)c1ccc(NCCc2ccc(OCc3ccccc3)cc2)cc1,18,,,,103,84,,,,Diet (Rattus norvegicus [1]): 70%; Diet (Rattus norvegicus [7]): 100%; Diet (Rattus norvegicus [13]): 81%; Diet (Rattus norvegicus [14]): 86%
O=C(O)c1ccc(NCCCCCCCCCCc2ccccc2)cc1,< 44,88,81,<87,,,,,89,Diet (Rattus norvegicus [15]): <87%; Diet (Rattus norvegicus [16]): <79%

# Second part, led by results:
inhibition [9] [%],Compound,Diet (Rattus norvegicus [2]) [%],"serum triglycerides, percent of control (Rattus norvegicus [4]) [%]","serum sterol, percent of control (Rattus norvegicus [5]) [%]",Diet (Rattus norvegicus [8]) [%],Diet (Rattus norvegicus [10]) [%],Diet (Rattus norvegicus [11]) [%],Diet (Rattus norvegicus [12]) [%],Diet (Rattus norvegicus [17]) [%],further results
9,CCOC(=O)c1ccc(NCCc2cccc3ccccc23)cc1,,73,,103,,112,98,,"Diet (Rattus norvegicus [13]): 80%; serum sterol, percent of control (Rattus norvegicus [14]): 94%"
< 50,CCOC(=O)c1ccc(NCCCCCCCCc2ccccc2)cc1,<65,<54,98,,,,,96,Diet (Rattus norvegicus [15]): 88%; Diet (Rattus norvegicus [16]): <61%
< 28,O=C(O)c1ccc(NCCCCCCCCCc2ccccc2)cc1,<58,<68,92,,,,,96,Diet (Rattus norvegicus [15]): 96%; Diet (Rattus norvegicus [16]): <50%
25,CCOC(=O)c1ccc(NCCCc2ccc(F)cc2)cc1,,,81,,68,,,,Diet (Rattus norvegicus [18]): 90%; Diet (Rattus norvegicus [19]): 71%; Diet (Rattus norvegicus [3]): 78%; Diet (Rattus norvegicus [6]): 83%
10,O=C(O)c1ccc(NCCCCc2cccs2)cc1,,,,98,90,94,90,,"Diet (Rattus norvegicus [13]): 89%; serum sterol, percent of control (Rattus norvegicus [14]): 77%"
< 71,C=C(CCCCCCCCCC)CCCCCNc1ccc(C(=O)O)cc1,,<30,<53,,,,,,"Diet (Rattus norvegicus [20]): <65%; Diet (Rattus norvegicus [3]): <85%; serum triglycerides, percent of control (Rattus norvegicus [21]): <64%; Diet (Rattus norvegicus [6]): <81%"
< 54,CCOC(=O)c1ccc(NCCCCCCCc2ccccc2)cc1,<82,<72,89,,,,,89,Diet (Rattus norvegicus [15]): 90%; Diet (Rattus norvegicus [16]): <84%
